6 compounds from ChEMBL document CHEMBL3779815, “Synthesis of newer 1,2,3-triazole linked chalcone and flavone hybrid compounds and evaluation of their antimicrobial and cytotoxic activities” (Eur J Med Chem, 2016) can be followed below.

Values after ≈ are worked out from the molar mass of the structure shown.

The nature of series [1]: Cytotoxicity against human HuH7 cells after 72 hrs by MTT assay. The class given is cell-based, Huh-7. An outline of the steps: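 Huh-7 cells, 4 × 10³/well in DMEM with 10% FBS and penicillin-streptomycin-glutamine; eight 2-fold dilutions 100-0.78 μg/mL, 72 h; MTT added 2-4 h, then isopropanol/Triton X-100/HCl solubilization 2 h dark, RT; absorbance 570 nm; CC50 as mean of at least two experiments in duplicate.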
A general note: Formazan colour is commonly taken as a measure of viable cells.

Another series deals with Enterococcus faecalis. Kind of series: Antibacterial activity against Enterococcus faecalis ATCC 29212 after 18 to 24 hrs by micro-dilution assay. The class given is functional.
For the next series, the system named is Candida tropicalis. The experiment in a line: Antifungal activity against Candida tropicalis ATCC 750 after 18 to 24 hrs by micro-dilution method. Type of series: functional. An outline of the steps: (§1)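 Microdilution MIC run as the antibacterial protocol but on Sabouraud dextrose […] pH 7.3±0.2; compounds 100 to 0.78 μg/mL in twofold steps; saline-prepared inocula 1-2 × 10⁷ cfu/mL, 0.01 mL added; 37 °C aerobic, 18-24 h; MIC read as lowest concentration without visible growth or turbidity; fluconazole reference.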

The next series concerns Pseudomonas aeruginosa. The experiment in a line: Antibacterial activity against Pseudomonas aeruginosa […] after 18 to 24 hrs by micro-dilution method. Type of series: functional. (In broth dilution the organism is exposed to a series of concentrations in liquid medium.)
The test system of a further series is Aspergillus fumigatus. The experiment in a line: Antifungal activity against Aspergillus fumigatus clinical isolate after 18 to 24 hrs by micro-dilution method. The class given is functional. An outline of the steps:
as §1

The subject of a further series is Staphylococcus aureus. The experiment in a line: Antibacterial activity against Staphylococcus aureus […] after 18 to 24 hrs by micro-dilution method. The class given is functional.
The next series relates to Klebsiella pneumoniae. The experiment in a line: Antibacterial activity against Klebsiella pneumoniae ATCC 27736 after 18 to 24 hrs by micro-dilution method. Type of series: functional.
In series [2] the test system is Candida albicans. The experiment in a line: Antifungal activity against Candida albicans ATCC 90028 after 18 to 24 hrs by micro-dilution method. Type of series: functional. An outline of the steps:
as §1

The subject of the next series is Cryptococcus neoformans. The experiment in a line: Antifungal activity against Cryptococcus neoformans clinical isolate after 18 to 24 hrs by micro-dilution method. Type of series: functional. An outline of the steps: as §1
For a further series, the system named is Arthrodermataceae. The experiment in a line: Antifungal activity against Dermatophyte clinical isolate after 18 to 24 hrs by micro-dilution method. Type of series: functional. The essentials: as §1
The next series relates to Candida parapsilosis. Kind of series: Antifungal activity against Candida parapsilosis ATCC 22019 after 18 to 24 hrs by micro-dilution method. The class given is functional. Conditions: Lodderomyces parapsilosis. The essentials: as §1
The subject of series [3] is Candida albicans. The experiment in a line: Antifungal activity against Candida albicans clinical isolate after 18 to 24 hrs by micro-dilution method. Type of series: functional. An outline of the steps:
as §1

The next series has as its system Aspergillus niger. Kind of series: Antifungal activity against Aspergillus niger clinical isolate after 18 to 24 hrs by micro-dilution method. The class given is functional. The essentials:
as §1

In another series the test system is Escherichia coli. The experiment in a line: Antibacterial activity against Escherichia coli ATCC 35218 after 18 to 24 hrs by micro-dilution method. The class given is functional.
The test system of another series is Shigella boydii. Kind of series: Antibacterial activity against Shigella boydii clinical isolate after 18 to 24 hrs by micro-dilution method. Type of series: functional.
A further series relates to Plasmodium falciparum. Kind of series: Antimalarial activity against erythrocytic stage of chloroquine sensitive Plasmodium falciparum 3D7 assessed as inhibition of parasitemia after 48 hrs by Giemsa staining based microscopic analysis. Conditions: 3D7, 48 h. The class given is functional, organism-based. An outline of the steps:
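Asynchronous culture on human O⁺ erythrocytes, 1-1.5% parasitemia, 4% hematocrit, RPMI-1640 with HEPES, NaHCO₃, glutamine, gentamycin, Albumax II; drug 0.10-100 μg/mL, 48 h, 37 °C, medium changed at 24 h; triplicate wells; Giemsa thin smears, about 4,000 erythrocytes counted at 1,000X; % parasitemia inhibition versus control gives IC50.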

Broadly, the CC50 is the concentration at which the toxic effect on the cells reaches its halfway point. A low value points to harm at low concentration. Usually MIC stands for the lowest concentration found to suppress growth. A low value points to a more susceptible organism. By IC50 is commonly meant the concentration that gives 50% inhibition. In the case of `COc1cc(O)c(C(=O)/C=C/c2ccc(OCc3cn(-c4ccccc4Cl)nn3)c(OCc3cn(-c4ccccc4Cl)nn3)c2)c(OC)c1`, the CC50 at 72 h in series [1] was above 100 µg/mL. The MIC against Enterococcus faecalis, with Candida tropicalis, with Pseudomonas aeruginosa, against Aspergillus fumigatus, in the series with Staphylococcus aureus and with Klebsiella pneumoniae was above 100 µg/mL each time. The MIC with Candida albicans [2], in the series with Cryptococcus neoformans, with Arthrodermataceae, in the series on Candida parapsilosis, against Candida albicans [3] and with Aspergillus niger was above 100 µg/mL each time. Further, the MIC against Escherichia coli and against Shigella boydii was above 100 µg/mL in each case. Also, the 50% inhibitory concentration (IC50) in the series on Plasmodium falciparum came out at 8.38 µg/mL (≈ 12 µM).

As for `COc1cc(OC)c2c(=O)cc(-c3ccc(OCc4cn(-c5ccc(Cl)cc5)nn4)c(OC)c3)oc2c1`, the CC50 at 72 h in series [1] was above 100 µg/mL. Besides, the MIC was 100 µg/mL (≈ 192 µM) against Enterococcus faecalis; 50 µg/mL (≈ 96.2 µM) against Candida tropicalis; above 100 µg/mL against Pseudomonas aeruginosa; 50 µg/mL (≈ 96.2 µM) in the series with Aspergillus fumigatus; above 100 µg/mL in the series on Staphylococcus aureus; above 100 µg/mL against Klebsiella pneumoniae. Moreover, the MIC against Candida albicans [2] stood at 50 µg/mL (≈ 96.2 µM); against Cryptococcus neoformans it was 12.5 µg/mL (≈ 24 µM); in the series on Arthrodermataceae it was 12.5 µg/mL (≈ 24 µM); with Candida parapsilosis it was 50 µg/mL (≈ 96.2 µM); in the series on Candida albicans [3], 12.5 µg/mL (≈ 24 µM); against Aspergillus niger, 50 µg/mL (≈ 96.2 µM). Further, the MIC against Escherichia coli and with Shigella boydii was above 100 µg/mL in each case. The IC50 in the series on Plasmodium falciparum is 5.19 µg/mL (≈ 9.98 µM).

Turning to `COc1cc(OC)c2c(=O)cc(-c3ccc(OCc4cn(-c5ccc(F)cc5Cl)nn4)c(OC)c3)oc2c1`, in series [1], the CC50 at 72 h is above 100 µg/mL. For the same compound, the MIC was above 100 µg/mL against Enterococcus faecalis; 12.5 µg/mL (≈ 23.2 µM) in the series with Candida tropicalis; above 100 µg/mL with Pseudomonas aeruginosa; 12.5 µg/mL (≈ 23.2 µM) against Aspergillus fumigatus; 50 µg/mL (≈ 92.9 µM) in the series with Staphylococcus aureus; above 100 µg/mL in the series on Klebsiella pneumoniae. The MIC against Candida albicans [2] was 12.5 µg/mL (≈ 23.2 µM); in the series with Cryptococcus neoformans, 12.5 µg/mL (≈ 23.2 µM); with Arthrodermataceae, 25 µg/mL (≈ 46.5 µM); in the series on Candida parapsilosis it was 12.5 µg/mL (≈ 23.2 µM); with Candida albicans [3], 12.5 µg/mL (≈ 23.2 µM); in the series on Aspergillus niger it was 12.5 µg/mL (≈ 23.2 µM). For the same compound, the MIC with Escherichia coli and against Shigella boydii was 50 µg/mL (≈ 92.9 µM) throughout. Besides, the IC50 in the series with Plasmodium falciparum stood at 3.85 µg/mL (≈ 7.16 µM).

`COc1cc(O)c(C(=O)/C=C/c2ccc(OCc3cn(-c4ccc(F)cc4F)nn3)c(OCc3cn(-c4ccc(F)cc4F)nn3)c2)c(OC)c1` had a CC50 at 72 h in series [1] above 100 µg/mL. Besides, the MIC in the series on Enterococcus faecalis was found to be 6.25 µg/mL (≈ 8.9 µM); against Candida tropicalis, 12.5 µg/mL (≈ 17.8 µM); with Pseudomonas aeruginosa, 12.5 µg/mL (≈ 17.8 µM); in the series with Aspergillus fumigatus it was 25 µg/mL (≈ 35.6 µM); with Staphylococcus aureus it was 12.5 µg/mL (≈ 17.8 µM); against Klebsiella pneumoniae it was 12.5 µg/mL (≈ 17.8 µM). For the same compound, the MIC against Candida albicans [2] came to 6.25 µg/mL (≈ 8.9 µM); in the series on Cryptococcus neoformans, 6.25 µg/mL (≈ 8.9 µM); with Arthrodermataceae it was 12.5 µg/mL (≈ 17.8 µM); in the series with Candida parapsilosis it was 12.5 µg/mL (≈ 17.8 µM); against Candida albicans [3] it was 6.25 µg/mL (≈ 8.9 µM); against Aspergillus niger it was 25 µg/mL (≈ 35.6 µM). Further, the MIC in the series with Escherichia coli and with Shigella boydii was 6.25 µg/mL (≈ 8.9 µM) in each case. In addition, in the series on Plasmodium falciparum, the IC50 came to 8.86 µg/mL (≈ 12.6 µM).

Turning to `COc1cc(OC)c2c(=O)cc(-c3ccc(OCc4cn(-c5ccc(F)c(Cl)c5)nn4)c(OCc4cn(-c5ccc(F)c(Cl)c5)nn4)c3)oc2c1`, the CC50 at 72 h in series [1] was above 100 µg/mL. Further, the MIC was above 100 µg/mL against Enterococcus faecalis; 100 µg/mL (≈ 136 µM) against Candida tropicalis; 100 µg/mL (≈ 136 µM) against Pseudomonas aeruginosa; above 100 µg/mL against Aspergillus fumigatus; above 100 µg/mL against Staphylococcus aureus; above 100 µg/mL in the series with Klebsiella pneumoniae. Moreover, the MIC against Candida albicans [2] was above 100 µg/mL; against Cryptococcus neoformans it was above 100 µg/mL; against Arthrodermataceae, above 100 µg/mL; with Candida parapsilosis, above 100 µg/mL; with Candida albicans [3], above 100 µg/mL; in the series with Aspergillus niger it was 100 µg/mL (≈ 136 µM). For the same compound, the MIC in the series on Escherichia coli is 100 µg/mL (≈ 136 µM); with Shigella boydii, above 100 µg/mL. For the same compound, the IC50 in the series with Plasmodium falciparum is 10.4 µg/mL (≈ 14.2 µM).

In series [1], `COc1cc(OC)c2c(=O)cc(-c3ccc(OCc4cn(-c5ccc(F)cc5Cl)nn4)c(OCc4cn(-c5ccc(F)cc5Cl)nn4)c3)oc2c1` registered a CC50 at 72 h above 100 µg/mL. Besides, the MIC in the series with Enterococcus faecalis was above 100 µg/mL; in the series with Candida tropicalis, 6.25 µg/mL (≈ 8.52 µM); in the series with Pseudomonas aeruginosa it was above 100 µg/mL; with Aspergillus fumigatus it was 12.5 µg/mL (≈ 17 µM); against Staphylococcus aureus, above 100 µg/mL; against Klebsiella pneumoniae it was above 100 µg/mL. The minimum inhibitory concentration (MIC) amounted to 12.5 µg/mL (≈ 17 µM) with Candida albicans [2]; 12.5 µg/mL (≈ 17 µM) in the series with Cryptococcus neoformans; 6.25 µg/mL (≈ 8.52 µM) in the series with Arthrodermataceae; 12.5 µg/mL (≈ 17 µM) against Candida parapsilosis; 12.5 µg/mL (≈ 17 µM) against Candida albicans [3]; 12.5 µg/mL (≈ 17 µM) in the series with Aspergillus niger. In addition, the MIC with Escherichia coli and in the series on Shigella boydii was above 100 µg/mL throughout. Besides, the IC50 in the series on Plasmodium falciparum turned out to be 14.5 µg/mL (≈ 19.7 µM).
